Reference: ChEMBL document CHEMBL5724801, “EUbOPEN Chemogenomics Library - Multiplex” (2024)
Several values for one entry are separate records, joined by “and”; a condition that tells them apart may be missing. Identical values can stand only once.

Tested on: U2OS
Assay: Multiplex assay against U2OS
Assay type: toxicity, cell-based
Conditions: human, 12 h, 1 µM, compound concentration 1 uM
How it was run: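 Phenotypes for tubulin, mitochondrial mass and membrane permeability are expressed as per cents of healthy-nucleus cells. Cells were stained live at seeding with Hoechst33342, BioTracker Green Microtubule Cytoskeleton Dye, MitoTracker Red and Annexin V Alexa Fluor 680, then imaged after compound addition on a CQ1 microscope at 37°C and 5% CO2. Machine-learning gating in CellPathfinder separated Hoechst high-intensity objects from normal cells, divided normal cells by nuclear state (healthy, pyknosed, fragmented) and divided pyknosed cells into mitotic or apoptotic.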

| Compound | Population Apoptotic (%) | Population Fragmented Nuclei (%) | Population Healthy Nuclei (%) | Population Hoechst High Intensity Objects (%) | Population Membrane Permeable-Phenotype (%) | Population Mitochondria Different-Phenotype (%) | Population Mitotic Cells (%) | Population Normal (%) | Population Pyknosed Nuclei (%) | Population Tubulin-Different-Phenotype (%) |
| --- | --- | --- | --- | --- | --- | --- | --- | --- | --- | --- |
| COc1cc2nc(N3CCN(C(=O)c4ccco4)CC3)nc(N)c2cc1OC.Cl [PRAZOSIN HYDROCHLORIDE] | 88% and 94% | 21% and 18% | 70% and 69% | 2% and 1% | 4% and 5% | 2% and 7% | 11% and 5% | 97% and 98% | 7% and 12% | 1% and 8% |
| O=C(O)CCC/C=C\CC1C(O)CC(O)C1/C=C/C(O)COc1cccc(Cl)c1 (stereo not given) [CLOPROSTENOL] | 77% and 75% | 30% and 11% | 60% and 82% | 3% and 0% | 2% and 6% | 0% and 3% | 22% and 25% | 96% and 100% | 9% and 6% | 1% and 2% |

Same assay, conditions: human, 12 h, 1 µM, compound concentration 1 uM

| Compound | Total Cell Count |
| --- | --- |
| COc1cc2nc(N3CCN(C(=O)c4ccco4)CC3)nc(N)c2cc1OC.Cl [PRAZOSIN HYDROCHLORIDE] | 235 and 159 |
| O=C(O)CCC/C=C\CC1C(O)CC(O)C1/C=C/C(O)COc1cccc(Cl)c1 (stereo not given) [CLOPROSTENOL] | 201 and 129 |

Same assay, conditions: human, 12 h, 10 µM, compound concentration 10 uM

| Compound | Population Apoptotic (%) | Population Fragmented Nuclei (%) | Population Healthy Nuclei (%) | Population Hoechst High Intensity Objects (%) | Population Membrane Permeable-Phenotype (%) | Population Mitochondria Different-Phenotype (%) | Population Mitotic Cells (%) | Population Normal (%) | Population Pyknosed Nuclei (%) | Population Tubulin-Different-Phenotype (%) |
| --- | --- | --- | --- | --- | --- | --- | --- | --- | --- | --- |
| COc1cc2nc(N3CCN(C(=O)c4ccco4)CC3)nc(N)c2cc1OC.Cl [PRAZOSIN HYDROCHLORIDE] | 86% and 72% | 25% and 15% | 67% and 74% | 3% and 0% | 12% and 4% | 2% and 5% | 13% and 27% | 96% and 99% | 7% and 9% | 6% and 7% |
| O=C(O)CCC/C=C\CC1C(O)CC(O)C1/C=C/C(O)COc1cccc(Cl)c1 (stereo not given) [CLOPROSTENOL] | 92% and 45% |  | 60% and 81% | 2% and 0% | 8% and 9% | 1% and 6% |  | 97% and 100% | 10% and 8% | 3% |

Same assay, conditions: human, 12 h, 10 µM, compound concentration 10 uM

| Compound | Total Cell Count |
| --- | --- |
| COc1cc2nc(N3CCN(C(=O)c4ccco4)CC3)nc(N)c2cc1OC.Cl [PRAZOSIN HYDROCHLORIDE] | 216 and 114 |
| O=C(O)CCC/C=C\CC1C(O)CC(O)C1/C=C/C(O)COc1cccc(Cl)c1 (stereo not given) [CLOPROSTENOL] | 272 and 131 |

Same assay, conditions: human, 24 h, 1 µM, compound concentration 1 uM

| Compound | Population Apoptotic (%) | Population Fragmented Nuclei (%) | Population Healthy Nuclei (%) | Population Hoechst High Intensity Objects (%) | Population Membrane Permeable-Phenotype (%) | Population Mitochondria Different-Phenotype (%) | Population Mitotic Cells (%) | Population Normal (%) | Population Pyknosed Nuclei (%) | Population Tubulin-Different-Phenotype (%) |
| --- | --- | --- | --- | --- | --- | --- | --- | --- | --- | --- |
| COc1cc2nc(N3CCN(C(=O)c4ccco4)CC3)nc(N)c2cc1OC.Cl [PRAZOSIN HYDROCHLORIDE] | 95% and 100% | 22% and 15% | 69% and 74% | 1% and 0% | 8% and 10% | 2% and 5% | 4% and 0% | 98% and 100% | 7% and 10% | 4% and 9% |
| O=C(O)CCC/C=C\CC1C(O)CC(O)C1/C=C/C(O)COc1cccc(Cl)c1 (stereo not given) [CLOPROSTENOL] | 81% and 75% | 24% and 15% | 63% and 77% | 1% and 0% | 4% and 6% | 2% | 18% and 25% | 98% and 100% | 11% and 7% | 2% and 4% |

Same assay, conditions: human, 24 h, 1 µM, compound concentration 1 uM

| Compound | Total Cell Count |
| --- | --- |
| COc1cc2nc(N3CCN(C(=O)c4ccco4)CC3)nc(N)c2cc1OC.Cl [PRAZOSIN HYDROCHLORIDE] | 273 and 188 |
| O=C(O)CCC/C=C\CC1C(O)CC(O)C1/C=C/C(O)COc1cccc(Cl)c1 (stereo not given) [CLOPROSTENOL] | 237 and 157 |

Same assay, conditions: human, 24 h, 10 µM, compound concentration 10 uM

| Compound | Population Apoptotic (%) | Population Fragmented Nuclei (%) | Population Healthy Nuclei (%) | Population Hoechst High Intensity Objects (%) | Population Membrane Permeable-Phenotype (%) | Population Mitochondria Different-Phenotype (%) | Population Mitotic Cells (%) | Population Normal (%) | Population Pyknosed Nuclei (%) | Population Tubulin-Different-Phenotype (%) |
| --- | --- | --- | --- | --- | --- | --- | --- | --- | --- | --- |
| COc1cc2nc(N3CCN(C(=O)c4ccco4)CC3)nc(N)c2cc1OC.Cl [PRAZOSIN HYDROCHLORIDE] | 78% and 85% | 23% and 13% | 68% and 71% | 2% and 1% | 8% and 7% | 6% and 5% | 21% and 14% | 97% and 98% | 7% and 15% | 6% and 4% |
| O=C(O)CCC/C=C\CC1C(O)CC(O)C1/C=C/C(O)COc1cccc(Cl)c1 (stereo not given) [CLOPROSTENOL] | 90% and 70% | 23% and 11% | 66% and 82% | 2% and 0% | 7% and 11% | 2% and 4% | 10% and 30% | 97% and 100% | 10% and 5% | 3% and 4% |

Same assay, conditions: human, 24 h, 10 µM, compound concentration 10 uM

| Compound | Total Cell Count |
| --- | --- |
| COc1cc2nc(N3CCN(C(=O)c4ccco4)CC3)nc(N)c2cc1OC.Cl [PRAZOSIN HYDROCHLORIDE] | 244 and 138 |
| O=C(O)CCC/C=C\CC1C(O)CC(O)C1/C=C/C(O)COc1cccc(Cl)c1 (stereo not given) [CLOPROSTENOL] | 306 and 177 |

Same assay, conditions: human, 48 h, 1 µM, compound concentration 1 uM

| Compound | Population Apoptotic (%) | Population Fragmented Nuclei (%) | Population Healthy Nuclei (%) | Population Hoechst High Intensity Objects (%) | Population Membrane Permeable-Phenotype (%) | Population Mitochondria Different-Phenotype (%) | Population Mitotic Cells (%) | Population Normal (%) | Population Pyknosed Nuclei (%) | Population Tubulin-Different-Phenotype (%) |
| --- | --- | --- | --- | --- | --- | --- | --- | --- | --- | --- |
| COc1cc2nc(N3CCN(C(=O)c4ccco4)CC3)nc(N)c2cc1OC.Cl [PRAZOSIN HYDROCHLORIDE] | 94% and 100% | 16% and 15% | 74% and 77% | 2% and 1% | 6% and 7% | 2% and 7% | 5% and 0% | 97% and 98% | 9% and 7% | 2% and 5% |
| O=C(O)CCC/C=C\CC1C(O)CC(O)C1/C=C/C(O)COc1cccc(Cl)c1 (stereo not given) [CLOPROSTENOL] | 89% and 81% | 20% and 11% | 70% and 81% | 1% and 0% | 2% and 6% | 1% and 3% | 10% and 18% | 98% and 99% | 8% and 7% | 0% and 2% |

Same assay, conditions: human, 48 h, 1 µM, compound concentration 1 uM

| Compound | Total Cell Count |
| --- | --- |
| COc1cc2nc(N3CCN(C(=O)c4ccco4)CC3)nc(N)c2cc1OC.Cl [PRAZOSIN HYDROCHLORIDE] | 388 and 266 |
| O=C(O)CCC/C=C\CC1C(O)CC(O)C1/C=C/C(O)COc1cccc(Cl)c1 (stereo not given) [CLOPROSTENOL] | 344 and 229 |

Same assay, conditions: human, 48 h, 10 µM, compound concentration 10 uM

| Compound | Population Apoptotic (%) | Population Fragmented Nuclei (%) | Population Healthy Nuclei (%) | Population Hoechst High Intensity Objects (%) | Population Membrane Permeable-Phenotype (%) | Population Mitochondria Different-Phenotype (%) | Population Mitotic Cells (%) | Population Normal (%) | Population Pyknosed Nuclei (%) | Population Tubulin-Different-Phenotype (%) |
| --- | --- | --- | --- | --- | --- | --- | --- | --- | --- | --- |
| COc1cc2nc(N3CCN(C(=O)c4ccco4)CC3)nc(N)c2cc1OC.Cl [PRAZOSIN HYDROCHLORIDE] | 96% and 94% | 20% and 15% | 71% and 76% | 1% and 2% | 5% | 2% and 6% | 3% and 5% | 98% and 97% | 8% | 3 |
| O=C(O)CCC/C=C\CC1C(O)CC(O)C1/C=C/C(O)COc1cccc(Cl)c1 (stereo not given) [CLOPROSTENOL] | 91% and 84% | 18% and 12% | 67% and 82% | 3% and 2% | 6% and 10% | 1% and 2% | 8% and 15% | 96% and 97% | 14% and 5% | 4 |

Same assay, conditions: human, 48 h, 10 µM, compound concentration 10 uM

| Compound | Total Cell Count |
| --- | --- |
| COc1cc2nc(N3CCN(C(=O)c4ccco4)CC3)nc(N)c2cc1OC.Cl [PRAZOSIN HYDROCHLORIDE] | 341 and 208 |
| O=C(O)CCC/C=C\CC1C(O)CC(O)C1/C=C/C(O)COc1cccc(Cl)c1 (stereo not given) [CLOPROSTENOL] | 396 and 246 |
